Sampled rows, rich in hits. Any-hit rate of the full collection: about 2.3%.
TRPC6 inh – mouse TRPC6 channel inhibitors, primary screen, cell-based, HEK293, membrane potential dye. Short transient receptor potential channel 6 (Mus musculus), Q61143. ACh-evoked depolarization; stronger effect = lower value. 310,000 compounds, 1.1% hits. AID 2553, 2010. B-score at 10 µM;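 active means B-score under library mean minus 3 SD, initial fluorescence not abnormally high, positive integrated signal ratio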;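 further: B-score derived from integrated fluorescence ratio over the kinetic read; more negative B-score means stronger inhibition of depolarization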
TRPC6 act – mouse TRPC6 channel activators, primary screen, cell-based, HEK293, membrane potential dye | AID 2550, 2010 | 310,000 compounds, 0.13% hits | HEK293-TRPC6 membrane potential dye fluorescence; stronger effect = higher value | B-score at 10 µM | Short transient receptor potential channel 6 (Mus musculus), Q61143;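 active means B-score of the integrated fluorescence ratio above library mean plus 3 SD, and starting fluorescence ratio within library mean plus 5 SD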;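 further: higher score means more depolarization so channel activation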
TRPC4 inh – inhibitors of mouse TRPC4 channel, primary screen, Fluo4 calcium, HEK293 TRPC4beta/mu-opioid cells. DAMGO-evoked Fluo4 calcium flux; stronger effect = lower value. B-score at 10 µM. 300,000 compounds, 0.39% hits. AID 2247, 2010;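 active means B-score over 3 SD under the library average, no early fluorescence shift, positive overall ratio signal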
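Material: HEK293 cells with stable TRPC4beta plus mu-opioid receptor expression / Probe or stimulus: DAMGO in two steps, submaximal then maximal / Compound: single concentration per test compound / Technique: kinetic Fluo4 fluorescence imaging of calcium influx / Read-out: per-well B score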
TRPC4 act – activators of mouse TRPC4 channel, primary screen, Fluo4 calcium, HEK293 TRPC4beta/mu-opioid cells. Short transient receptor potential channel 4 (Mus musculus), Q9QUQ5. Fluo4 calcium fluorescence; stronger effect = higher value. B-score at 10 µM. 310,000 compounds, 0.49% hits. AID 2237, 2010;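 active means B-score above 5 SD of library B-scores, and initial fluorescence ratio not above library mean plus 5 SD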;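 further: positive B-score marks a calcium rise read as TRPC4 activation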
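Assay system: HEK293 stable line with TRPC4beta plus mu-opioid receptor. Times: dye 45 min RT, read 110 s. Measured by: kinetic Fluo4 calcium fluorescence. Measure: B score of integrated ratio. Controls: assay buffer as low control, maximal DAMGO as high control.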
TRPC4 potent – positive allosteric modulators of TRPC4, primary screen, cell-based, mouse TRPC4beta, HEK293 mu-opioid, Fluo-4 calcium; DAMGO EC20, Fluo-4 Ca2+ flux; stronger effect = higher value; B-score at 10 µM; AID 2227, 2009; 310,000 compounds, 0.42% hits; Short transient receptor potential channel 4 (Mus musculus), Q9QUQ5;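 active means B-score of calcium response area above 5 SD of library B-scores, with initial fluorescence ratio within 5 SD of library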;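 further: B-score of integrated fluorescence ratio over time as area under calcium response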
TRPC4 spec 2 – second selectivity test of TRPC6 inhibitors: effect on mouse TRPC4 | inhibition, % at 10 µM | shares compounds with TRPC6 inh | 920 compounds, 42% hits | HEK293 TRPC4/MOR, membrane potential dye fluorescence; channel activated by saturating DAMGO dose | AID 2776;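 active means compounds whose fluorescence signal differed from control wells by over 3 SD, either direction, in both duplicate plates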
TRPC4 spec – mouse TRPC4 modulation by TRPC6 hits, confirmation, selectivity assay for TRPC6 inhibitor project, cell-based, HEK293 TRPC4/mu-opioid, membrane potential dye. shares compounds with TRPC6 inh. membrane potential fluorescence. activity change, negative = inhibition, % at 10 µM. 920 compounds, 61% hits;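 active means rise or fall in signal beyond 3 SD of buffer-only wells in both replicate plates, either sign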;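 further: integrated kinetic ratio of fluorescence range over baseline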
HEK293 MPD ctr 2-1 – nonspecific membrane potential effects, parental HEK293, confirmation, counter-screen for TRPC6 inhibitor project, cell-based, second counter screen; shares compounds with TRPC6 inh; parental HEK293 membrane potential dye fluorescence; maximal acetylcholine challenge after compound addition; signal change vs control, % at 10 µM; 920 compounds, 31% hits;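 active means membrane potential signal moving either way by over 3 SD of the maximum-effect control, in both duplicate plates, meaning non-specific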
HEK293 MPD ctr-1 – membrane potential modulation in parental HEK293, confirmation, counter-screen for TRPC6 inhibitor project, cell-based | shares compounds with TRPC6 inh | parental HEK293 membrane potential dye fluorescence | membrane potential signal change, % at 10 µM | 920 compounds, 60% hits | AID 2780, 2010;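 active means membrane potential signal shifting up or down by more than 3 SD of buffer-only wells, on both duplicate plates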
HEK293 MPD ctr-2 – parental HEK293 membrane potential modulation, confirmation, counter-screen for TRPC6 modulator project, cell-based. shares compounds with TRPC6 inh. membrane potential dye fluorescence. membrane potential signal change, % at 10 µM. 2,400 compounds, 51% hits;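 active means membrane potential signal moves up or down beyond 5 SD from buffer-only wells, on both duplicate plates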
HEK293 MPD ctr 2-2 – second counter-screen for TRPC6 modulators: effect in parental HEK293 cells. shares compounds with TRPC6 inh. membrane potential dye fluorescence; after compound, maximal acetylcholine stimulation. inhibition, % at 10 µM. 2,400 compounds, 14% hits. AID 488926;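 active means membrane potential signal drops by more than 5 SD from the mean control signal, in both duplicate plates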;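 further: plate controls were acetylcholine ECmax control wells for no effect and buffer only wells for full effect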
TRPC4/MOR mod – TRPC4 modulation by TRPC6 hit compounds, confirmation, selectivity assay for TRPC6 modulator project, cell-based, HEK293 TRPC4/mu-opioid, membrane potential dye, mouse | AID 488927, 2010 | 2,400 compounds, 69% hits | membrane potential fluorescence | shares compounds with TRPC6 inh | percent change from control (negative = decrease, positive = increase), % at 10 µM;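 active means membrane potential signal moved up or down beyond 5 SD of buffer control wells, in both duplicate plates, actives on both sides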;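 further: plate controls were assay buffer wells for no effect and DAMGO maximal-effect wells for full effect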
TRPC4/MOR inh 2 – second check of whether TRPC6 modulators also affect mouse TRPC4; 2,400 compounds, 55% hits; inhibition, % at 10 µM; shares compounds with TRPC6 inh; HEK293 TRPC4/mu-opioid, membrane potential dye fluorescence; stimulated with maximal-effect DAMGO;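 active means drop in membrane potential signal beyond 5 SD of the control wells in both duplicate plates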;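 further: TRPC4 counter screen for TRPC6 hits run under conditions tuned for TRPC6 not TRPC4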
TRPC6 inh conf – mouse TRPC6 channel inhibitors, confirmation, HEK293 cells, membrane potential dye, duplicate. inhibition, % at 10 µM. shares compounds with TRPC6 inh. ACh-evoked depolarization. 3,300 compounds, 43% hits;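 active means fluorescence ratio falls more than 5 SD below the full-stimulation control mean, in both duplicate runs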;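 further: integrated fluorescence ratio of peak minus minimum over baseline after agonist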
TRPC6 act confirm – mouse TRPC6 channel activators, confirmation, HEK293 cells, membrane potential dye, duplicate | shares compounds with TRPC6 inh | HEK293-TRPC6 membrane potential dye fluorescence, FDSS | activation, % at 10 µM | 2,800 compounds, 11% hits | AID 488961, 2010;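 active means ratio signal rise beyond 5 SD above unstimulated control wells' mean, seen in both duplicate runs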;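 further: plate controls were buffer EC0 wells for no effect and acetylcholine ECmax response for full effect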
An asterisk follows results filed as active.

For Cc1c(OCC(=O)NCCCN2CCCC2=O)ccc2c3c(c(=O)oc12)CCC3 the results were TRPC6 inh -6.1*, TRPC6 act inactive, TRPC4 inh inactive, TRPC4 act inactive, TRPC4 potent inactive, HEK293 MPD ctr-2 -105%*, HEK293 MPD ctr 2-2 inactive, TRPC4/MOR mod -19%*, TRPC4/MOR inh 2 inactive, TRPC6 inh conf inactive and TRPC6 act confirm inactive.
`CC(C)[C@H](Nc1nc(-c2ccccc2)nc2c1oc1ccccc12)C(=O)O` gave TRPC6 inh inactive, TRPC6 act inactive, TRPC4 inh inactive, TRPC4 act inactive and TRPC4 potent inactive.
Screening CCOC(=O)CCn1nc(-c2ccc(C)cc2)c2ccccc2c1=O returned TRPC6 inh -5.5*, TRPC6 act inactive, TRPC4 inh inactive, TRPC4 act inactive, TRPC4 potent inactive, HEK293 MPD ctr-2 180%*, HEK293 MPD ctr 2-2 inactive, TRPC4/MOR mod 42%*, TRPC4/MOR inh 2 inactive and TRPC6 inh conf 54%*.
For CCC1CCCCN1CCCNC(=O)c1ccc2c(c1)N(Cc1c(F)cccc1Cl)C(=O)CS2 (stereo not drawn) the results were TRPC6 inh -6.5*, TRPC6 act inactive, TRPC4 inh inactive, TRPC4 act inactive, TRPC4 potent inactive, HEK293 MPD ctr-2 inactive, HEK293 MPD ctr 2-2 inactive, TRPC4/MOR mod -17%*, TRPC4/MOR inh 2 82%*, TRPC6 inh conf 78%* and TRPC6 act confirm inactive.
Screening COc1ccc(OC)c2c(C)cc(C)nc12 returned TRPC6 inh inactive, TRPC6 act inactive, TRPC4 inh inactive, TRPC4 act inactive and TRPC4 potent inactive.
